In ChEMBL document CHEMBL3758165, “In vitro interactions between anidulafungin and nonsteroidal anti-inflammatory drugs on biofilms of Candida spp” (2016):

Tests used:
Format in all cases: functional
Candida albicans [1] = assay: Antibiofilm activity against Candida albicans 17a18 by two dimensional checkerboard dilution method in presence of aspirin
Procedure, shortened: (§1)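 Preformed 48 h disk biofilms (RPMI 1640, MOPS pH 7, 37 °C), PBS-washed, exposed 24 h at 37 °C on rocker to two-dimensional checkerboard of anidulafungin plus NSAID in RPMI; NSAID final 0.1 µM to 100 mM. XTT reduction at 490 nm; SMIC = combination giving 50% metabolic reduction versus drug-free control; FIC index calculated; triplicate on different days.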

[2] = test system: Meyerozyma guilliermondii; assay: Antibiofilm activity against Candida guilliermondii a410 by two dimensional checkerboard dilution method in presence of ibuprofen
Procedure, shortened: (§2)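 Biofilms were grown on PVC disks from 2 ml of a 1·10^6 cfu/ml cell suspension. Adhesion ran 1.5 h at 37 °C with shaking at 100 rpm. Disks were PBS-washed, then matured 48 h at 37 °C in RPMI 1640 (MOPS, pH 7). Biofilms were washed again and given 24 h at 37 °C of anidulafungin/NSAID checkerboard combinations (NSAID final 0.1 µM–100 mM). Read-out was XTT-menadione (2 h, 37 °C, 490 nm). SMIC was defined as 50% reduction versus drug-free control, from which FICI was calculated. Triplicates were run on different days.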

[3] = test system: Meyerozyma guilliermondii; assay: Antibiofilm activity against Candida guilliermondii a83 by two dimensional checkerboard dilution method in presence of aspirin; procedure, shortened: as §2
Nakaseomyces glabratus [4] = assay: Antibiofilm activity against Candida glabrata 18a10 assessed as fractional inhibitory concentration by two dimensional checkerboard dilution method in presence of aspirin; procedure, shortened: as §1
Candida albicans [5] = assay: Antibiofilm activity against Candida albicans ATCC 90028 by two dimensional checkerboard dilution method in presence of ibuprofen; procedure, shortened: as §1
Nakaseomyces glabratus [6] = assay: Antibiofilm activity against Candida glabrata 18a10 assessed as fractional inhibitory concentration by two dimensional checkerboard dilution method in presence of diclofenac; procedure, shortened: as §1
Candida albicans [7] = assay: Antibiofilm activity against Candida albicans 17a18 assessed as fractional inhibitory concentration by two dimensional checkerboard dilution method in presence of aspirin; procedure, shortened: as §1
[8] = test system: Meyerozyma guilliermondii; assay: Antibiofilm activity against Candida guilliermondii ATCC 6260 by two dimensional checkerboard dilution method in presence of aspirin; procedure, shortened: as §1
[9] = test system: Meyerozyma guilliermondii; assay: Antibiofilm activity against Candida guilliermondii a410 by two dimensional checkerboard dilution method in presence of diclofenac; procedure, shortened: as §2
Candida albicans [10] = assay: Antibiofilm activity against Candida albicans ATCC 10231 assessed as fractional inhibitory concentration by two dimensional checkerboard dilution method in presence of diclofenac; procedure, shortened: as §1
Candida albicans [11] = assay: Antibiofilm activity against Candida albicans ATCC 24433 assessed as fractional inhibitory concentration by two dimensional checkerboard dilution method in presence of diclofenac; procedure, shortened: as §1
[12] = test system: Meyerozyma guilliermondii; assay: Antibiofilm activity against Candida guilliermondii a410 after 48 hrs by XTT reduction assay relative to control; design: scale not given: the % may be the effect or the level left
Procedure, shortened: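 Biofilms grown on autoclaved PVC disks: 1·10^6 cfu ml-1 cells, adhesion 1.5 h at 37 °C shaking 100 rpm, PBS wash, then 48 h at 37 °C in RPMI 1640 (MOPS, pH 7). Metabolic activity read by XTT–menadione reduction, 2 h at 37 °C, supernatant formazan at 490 nm, relative to drug-free control; triplicate on different days.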

Candida albicans [13] = assay: Antibiofilm activity against Candida albicans ATCC 90028 assessed as fractional inhibitory concentration by two dimensional checkerboard dilution method in presence of diclofenac; procedure, shortened: as §1
Candida albicans [14] = assay: Antibiofilm activity against Candida albicans 17a18 assessed as fractional inhibitory concentration by two dimensional checkerboard dilution method in presence of diclofenac; procedure, shortened: as §1
Candida albicans [15] = assay: Antibiofilm activity against Candida albicans ATCC 90028 at 0.1 uM to 100 mM after 48 hrs by XTT reduction assay relative to control; design: scale not given: the % may be the effect or the level left
Procedure, shortened: (§3)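 Biofilms grown on sterilized PVC disks: 1·10^6 cfu/ml Candida cells adhered for 1.5 h at 37 °C with shaking, washed with PBS, then matured 48 h at 37 °C in RPMI 1640 (MOPS, pH 7). Preformed biofilms were washed and exposed to drug, alone or in two-dimensional checkerboard combination, in RPMI 1640 for 24 h at 37 °C on a rocker.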

[16] = test system: Meyerozyma guilliermondii; assay: Antibiofilm activity against Candida guilliermondii a410 at 0.2 mM after 24 hrs by XTT reduction assay relative to control; design: scale not given: the % may be the effect or the level left; procedure, shortened: as §3
Candida albicans [17] = assay: Antibiofilm activity against Candida albicans ATCC 10231 at 1 mM after 24 hrs by XTT reduction assay relative to control; design: scale not given: the % may be the effect or the level left; procedure, shortened: as §3

## CCCCCOc1ccc(-c2ccc(-c3ccc(C(=O)N[C@@H]4C[C@@H](O)[C@@H](O)NC(=O)[C@@H]5[C@@H](O)[C@@H](C)CN5C(=O)[C@H]([C@@H](C)O)NC(=O)[C@H]([C@H](O)[C@@H](O)c5ccc(O)cc5)NC(=O)[C@@H]5C[C@@H](O)CN5C(=O)[C@H]([C@H](C)O)NC4=O)cc3)cc2)cc1
Candida albicans [1]
  MIC: 0.1 µg/mL
[2]
  MIC: 0.4 µg/mL
[3]
  MIC: 0.1 µg/mL
Nakaseomyces glabratus [4]
  Ratio: 0.05
Candida albicans [5]
  MIC: 0.4 µg/mL
Nakaseomyces glabratus [6]
  Ratio: 0.1
Candida albicans [7]
  Ratio: 0.05
[8]
  MIC: 0.1 µg/mL
[9]
  MIC: 0.1 µg/mL
Candida albicans [10]
  Ratio: 0.05
Candida albicans [11]
  Ratio: 0.05
[12]
  Activity: 45.62%
Candida albicans [13]
  Ratio: 0.05
Candida albicans [14]
  Ratio: 0.05

## O=C([O-])Cc1ccccc1Nc1c(Cl)cccc1Cl.[Na+] [DICLOFENAC SODIUM]
Candida albicans [15]
  Activity: 51.15%

## CC(C)Cc1ccc(C(C)C(=O)O)cc1 (configuration not stated) [IBUPROFEN]
[16]
  Activity: 53.24%
Candida albicans [17]
  Activity: 16.26%
